This is an account of results in ChEMBL document CHEMBL1153265, “Quinolines as a novel structural class of potent and selective PDE4 inhibitors: optimisation for oral administration” (Bioorg Med Chem Lett, 2009).

In brackets after ≈: the same amount, converted by molar mass.

In data set [1] the target is 3',5'-cyclic-AMP phosphodiesterase 4B (Homo sapiens, UniProt Q07343). The experiment in a line: Inhibition of human recombinant PDE4B by scintillation proximity assay.
A short description of data set [2]: Solubility of the compound. It is filed as physicochemical.
The nature of data set [3]: Half life in Sprague-Dawley CD rat at 1 mg/kg, iv and 1 mg/kg, po. The settings on record: in vivo. It counts as ADME, organism-based. The essentials: (§1)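 Male CD Sprague rats, each compound given intravenously and orally at 1 mg/kg. Pharmacokinetic parameters derived from both routes.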
Data set [4] is described as follows: Oral bioavailability in Sprague-Dawley CD rat at 1 mg/kg. It is filed as ADME, organism-based. Particulars: in vivo. In a few lines: as §1
Data set [5] is described as follows: Clearance in Sprague-Dawley CD rat at 1 mg/kg, iv and 1 mg/kg, po. It counts as ADME, organism-based. The settings on record: in vivo. In a few lines: as §1
Data set [6] in a line: AUC in Sprague-Dawley CD rat at 1 mg/kg, po. It is filed as ADME, organism-based. On the set-up: dose 1 mg/kg, route oral. The settings on record: plasma. In a few lines:
as §1

Data set [7] concerns Blood. Description: Inhibition of LPS-induced TNFalpha production in human whole blood. It is filed as functional, tissue-based.
A short description of data set [8]: Selectivity for human recombinant PDE4B over PDE6.
The nature of data set [9]: Selectivity for human recombinant PDE4B over PDE1.
Data set [10] is described as follows: Selectivity for human recombinant PDE4B over PDE2.
Data set [11] can be described thus: Selectivity for human recombinant PDE4B over PDE7.
Data set [12] can be described thus: Selectivity for human recombinant PDE4B over bovine aorta PDE3. It is filed as tissue-based. The essentials: (§2)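 Catalytic activity of human recombinant PDE4B, PDE3 purified from bovine aorta and human recombinant PDE5 was measured by scintillation proximity assay in 96-well format. Selectivity compares inhibition of PDE4B with inhibition of the other enzyme.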

The species named for data set [13] is Homo sapiens. Description: Selectivity for human recombinant PDE4B over human recombinant PDE5. In a few lines:
as §2

Chain of 3',5'-cyclic-AMP phosphodiesterase 4B (Q07343 whole entry): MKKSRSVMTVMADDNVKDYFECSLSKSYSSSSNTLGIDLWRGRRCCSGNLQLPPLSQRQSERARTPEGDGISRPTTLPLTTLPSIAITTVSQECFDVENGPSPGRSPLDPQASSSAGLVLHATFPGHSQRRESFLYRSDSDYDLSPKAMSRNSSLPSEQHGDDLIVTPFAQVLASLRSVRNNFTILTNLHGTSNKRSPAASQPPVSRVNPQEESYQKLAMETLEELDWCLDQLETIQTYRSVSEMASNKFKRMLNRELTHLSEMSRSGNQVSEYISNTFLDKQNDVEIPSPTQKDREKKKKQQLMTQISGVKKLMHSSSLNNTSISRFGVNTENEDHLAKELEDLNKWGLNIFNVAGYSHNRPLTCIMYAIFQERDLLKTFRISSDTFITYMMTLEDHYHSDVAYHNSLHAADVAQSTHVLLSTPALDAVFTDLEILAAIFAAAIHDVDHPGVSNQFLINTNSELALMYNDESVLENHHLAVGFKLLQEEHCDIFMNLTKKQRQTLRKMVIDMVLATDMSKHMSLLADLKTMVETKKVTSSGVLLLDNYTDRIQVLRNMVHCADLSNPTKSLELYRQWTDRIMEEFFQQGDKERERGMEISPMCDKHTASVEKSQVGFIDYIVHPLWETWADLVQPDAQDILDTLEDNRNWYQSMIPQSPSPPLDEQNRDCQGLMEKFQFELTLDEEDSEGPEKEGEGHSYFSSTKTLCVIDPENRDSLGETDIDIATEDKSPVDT

For `COc1cccc(Nc2cc(C(N)=O)nc3ccc(S(C)(=O)=O)cc23)c1`, in data set [1], the IC50 is 7940 nM.

In turn, `COc1cc(Nc2c(C(N)=O)cnc3ccc(S(C)(=O)=O)cc23)ccc1F` gave a solubility in data set [2] of 4 µg/mL (≈ 10.3 µM). Further, in data set [3], the half-life is 1.9 h. In data set [4], this compound showed a bioavailability of 65%. Further, in data set [5], the clearance stood at 21 mL/min/kg. For the same compound, the AUC in data set [6] amounted to 530 ng·h/mL. For the same compound, the half-maximal inhibitory concentration (IC50) in [1] was 31.6 nM; in data set [7] it was 158 nM.

As to `CS(=O)(=O)c1ccc2ncc(C(N)=O)c(Oc3cccc(Cl)c3)c2c1`, the half-inhibitory concentration (IC50) in data set [1] is 3160 nM.

As to `CS(=O)(=O)c1ccc2ncc(C(N)=O)c(N)c2c1`, in [1], the IC50 was above 31600 nM.

For `COc1cccc(Nc2c(CN)cnc3ccc(S(=O)(=O)c4ccccc4)cc23)c1`, the IC50 in data set [1] was 251 nM.

Regarding `CS(=O)(=O)c1ccc2ncc(C(N)=O)c(Nc3cccc(CN)c3)c2c1`, the IC50 in data set [1] is 79.4 nM; in data set [7], 1260 nM.

Turning to `CS(=O)(=O)c1ccc2ncc(C(N)=O)c(Nc3cccc4c3CCO4)c2c1`, the concentration in solution in [2] (solubility) was 43 µg/mL (≈ 112 µM). This compound also showed a half-life in data set [3] of 1.7 h. Also, the bioavailability in data set [4] came out at 38%. Moreover, the clearance in data set [5] came to 38 mL/min/kg. In addition, the results for the IC50 in data set [1] and in [7] were 2.51 nM and 25.1 nM, respectively.

In the case of `CS(=O)(=O)c1ccc2ncc(C(N)=O)c(Nc3cccc(C#N)c3)c2c1`, the half-life in [3] is 0.9 h. In addition, the bioavailability in [4] came out at 23%. Moreover, in data set [5], the clearance came to 16 mL/min/kg. Besides, the IC50 was 20 nM in [1] and 316 nM in data set [7].

Consider `COc1cc(Nc2c(C(N)=O)cnc3c(C)cc(S(C)(=O)=O)cc23)ccc1F`, for which, in data set [2], the solubility was 5 µg/mL (≈ 12.4 µM). Moreover, in data set [3], the half-life was 1.6 h. The fold change (FC) in [8], in [9], in data set [10] and in data set [11] was above 100 in each case. Moreover, the bioavailability in data set [4] was 82%. This compound also yielded a clearance in data set [5] of 16 mL/min/kg. For the same compound, the area under the curve (AUC) in data set [6] stood at 770 ng·h/mL. The figures for the IC50 in data set [1] and in [7] were 0.316 nM and 7.94 nM, respectively.

In the case of `Cc1cc(S(C)(=O)=O)cc2c(Nc3cccc(C#N)c3)c(C(N)=O)cnc12`, the solubility in [2] worked out at 18 µg/mL (≈ 47.3 µM). In addition, the half-life in data set [3] is 2.3 h. Further, the fold change (FC) in data set [8], in data set [9], in [10] and in data set [11] was above 100 in each case. In [4], this compound registered a bioavailability of 27%. In [5], this compound returned a clearance of 19 mL/min/kg. The midpoint of inhibition in data set [7], the IC50, lay at 25.1 nM.

On to `COc1cc(Nc2c(C(N)=O)cnc3c(F)cc(S(C)(=O)=O)cc23)ccc1F`, for which the IC50 in data set [7] was 15.8 nM.

For the compound `COc1cccc(Nc2c(-c3nnc(C)o3)cnc3ccc(S(C)(=O)=O)cc23)c1`, the IC50 in [1] was 20000 nM.

Regarding `COc1cccc(Nc2c(C(N)=O)cnc3ccc(S(=O)(=O)c4ccccc4)cc23)c1`, the IC50 in data set [1] is 1.58 nM.

For the compound `COc1cc(Nc2c(C(N)=O)cnc3c(Cl)cc(S(C)(=O)=O)cc23)ccc1F`, the exposure (AUC) in [6] was found to be 16 ng·h/mL. In addition, in data set [7], the 50% inhibitory concentration (IC50) was 7.94 nM.

`CS(=O)(=O)c1ccc2ncc(C(N)=O)c(Sc3cccc(Cl)c3)c2c1`: the IC50 in data set [1] was 20000 nM.

The compound `CS(=O)(=O)c1ccc2ncc(C(N)=O)c(Nc3cccc(Cl)c3)c2c1` showed a solubility in data set [2] of 2 µg/mL (≈ 5.32 µM). In addition, the IC50 was 15.8 nM in data set [1] and 251 nM in data set [7].

Turning to `CS(=O)(=O)c1ccc2ncc(C(N)=O)c(NC3CCOCC3)c2c1`, the IC50 in [1] was above 31600 nM.

For `COc1cc(Nc2c(C(N)=O)cnc3c(OC)cc(S(C)(=O)=O)cc23)ccc1F`, in data set [6], the AUC came to 81 ng·h/mL. The results for the IC50 in [1] and in [7] were 5.01 nM and 251 nM, respectively.

In turn, `CCc1cc(S(C)(=O)=O)cc2c(Nc3ccc(F)c(OC)c3)c(C(N)=O)cnc12` gave an IC50 in data set [7] of 12.6 nM.

For the compound `CS(=O)(=O)c1ccc2ncc(C(N)=O)c(Nc3cccc(C(=O)O)c3)c2c1`, the IC50 in data set [1] was 5010 nM.

`CS(=O)(=O)c1ccc2ncc(C(N)=O)c(Nc3cccc(Cl)c3F)c2c1` showed a solubility in data set [2] of 12 µg/mL (≈ 30.5 µM). The half-life in data set [3] was 2 h. The bioavailability in [4] was 47%. Further, the clearance in data set [5] was 13 mL/min/kg. The half-inhibitory concentration (IC50) was 6.31 nM in data set [1] and 251 nM in [7].

On to `COc1cccc(Nc2c(C(=O)O)cnc3ccc(S(=O)(=O)c4ccccc4)cc23)c1`, for which, in [1], the half-maximal inhibitory concentration (IC50) was 12600 nM.

For the compound `CS(=O)(=O)c1ccc2ncc(C(N)=O)c(Nc3cccc(O)c3)c2c1`, in data set [2], the solubility came to 30 µg/mL (≈ 83.9 µM). Further, the fold change (FC) in [12] and in [13] was above 300 in each case. The concentration for half-maximal inhibition (IC50) in [1] was 100 nM.

In data set [2], `COc1cccc(Nc2c(C(N)=O)cnc3ccc(S(C)(=O)=O)cc23)c1` came in with a solubility of 5 µg/mL (≈ 13.5 µM). The compound also had a half-life in data set [3] of 1.1 h. In data set [4], the bioavailability stood at 10%. This compound also gave a clearance in [5] of 10 mL/min/kg.

As for `O=C(Nc1c(Cl)cncc1Cl)c1ccc(OC(F)F)c(OCC2CC2)c1` [ROFLUMILAST], the fold change (FC) in data set [12] and in data set [13] was above 300 in each case. The compound further showed a half-inhibitory concentration (IC50) in [7] of 20 nM.

`CN(c1cccc(Cl)c1)c1c(C(N)=O)cnc2ccc(S(C)(=O)=O)cc12`: the IC50 in [1] is 1000 nM.

As to `CS(=O)(=O)c1ccc2ncc(C(N)=O)c(Nc3cccnc3)c2c1`, the half-inhibitory concentration (IC50) in data set [1] was 100 nM; in [7], 2000 nM.

In the case of `COc1cccc(Nc2c(-c3nc(C)no3)cnc3ccc(S(C)(=O)=O)cc23)c1`, in data set [1], the IC50 is 15800 nM.

As for `COc1cccc(Nc2c(C#N)cnc3ccc(S(C)(=O)=O)cc23)c1`, the half-maximal inhibitory concentration (IC50) in data set [1] is 501 nM.

With `CNC(=O)c1cnc2ccc(S(C)(=O)=O)cc2c1Nc1cccc(OC)c1`, in [1], the concentration for half-maximal inhibition (IC50) is 3160 nM.

What is called IC50 is the concentration needed to halve the response being measured. A word on the solubility: it is the dissolved amount per volume that the medium holds. Read a high solubility as much dissolved substance. As usually defined, the half-life is the time in which the quantity being followed falls by half. For orientation: bioavailability means dose-corrected exposure relative to a reference, in per cent. Low readings indicate little systemic uptake, high ones much systemic uptake. The AUC is the area under the concentration-time curve, a measure of exposure. Read a high AUC as high exposure.
